Values after ≈ are worked out from the molar mass of the structure shown. Active and inactive are the calls of the source. The rule behind the calls is not given here.
Tests used:
[1] = tested on: Escherichia coli; experiment: Antibacterial activity against Escherichia coli ML35p assessed as reduction of colony forming units at 4 times MIC concentration after 5 mins; type: functional; design: scale not given: the % may be the effect or the level left
Outline: (§1)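 Time-kill: overnight culture diluted in MH broth to 10⁵ CFU/mL. 1 mL exposed to peptide at 4× MIC, or water as control, at 37 °C, 200 rpm. At time points, aliquots diluted and plated on MH agar. Colonies counted after 20 h at 37 °C. Time to ~95% kill estimated.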

[2] = tested on: Escherichia coli; experiment: Antibacterial activity against Escherichia coli ML35p after 18 hrs; type: functional
Outline: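 Broth microdilution, modified MIC method for cationic peptides. Overnight culture diluted in Mueller Hinton broth to 10⁵ CFU/mL; peptide added from 10× stock in 0.2% BSA/0.01% acetic acid. MIC = lowest concentration inhibiting measurable growth. Triplicates, repeated at least twice.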

[3] = tested on: Staphylococcus aureus; experiment: Antibacterial activity against vancomycin/methicillin-resistant Staphylococcus aureus ATCC 700699 after 18 hrs; type: functional; conditions: ATCC 700699, 18 h
Outline: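 Modified broth microdilution for cationic peptides. Overnight cells were diluted in Mueller Hinton broth to 10⁵ CFU/mL, and peptide was added from a 10× stock in 0.2% BSA/0.01% acetic acid. MIC = lowest concentration inhibiting measurable growth. Triplicates, repeated at least twice.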

[4] = tested on: Escherichia coli; experiment: Ratio of MBC to MIC for Escherichia coli ML35p; type: functional
Outline: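 MBC per CLSI: 100 μL from each clear MIC well plated on MH agar in triplicate, 18 h incubation; MBC = lowest concentration preventing growth of 99.9% of bacteria. Ratio taken as MBC/MIC. Two independent experiments in triplicate.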

[5] = tested on: Escherichia coli; experiment: Antibacterial activity against Escherichia coli ML35p assessed as reduction of colony forming units at 4 times MIC concentration after 40 mins; type: functional; design: scale not given: the % may be the effect or the level left; outline: as §1
[6] = tested on: Escherichia coli; experiment: Drug uptake in Escherichia coli ML35p inner membrane assessed as increase in fluorescence of propidium iodide at 10 uM measured for 10 mins; type: ADME, organism-based; conditions: in vivo
Outline: (§2)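 PI uptake: mid-log cells washed and resuspended in 5 mM glucose/5 mM HEPES pH 7.2. Peptide added to 10 μM final, with 2.7 μM propidium iodide. Fluorescence (ex 535 nm, em 617 nm) followed for 10 min; lag before rise read from trace.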

[7] = tested on: Escherichia coli; experiment: Drug uptake in Escherichia coli ML35p outer membrane assessed as increase in fluorescence of N-phenylnaphthylamine at 10 uM measured for 10 mins; type: ADME, organism-based; conditions: in vivo
Outline: (§3)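 NPN uptake: mid-log cells washed and resuspended in 5 mM glucose/5 mM HEPES pH 7.2. Peptide added to 10 μM final, with 10 μM NPN. Fluorescence (ex 350 nm, em 420 nm) monitored for 10 min.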

[8] = tested on: Escherichia coli; experiment: Antibacterial activity against Escherichia coli ML35p assessed as reduction of colony forming units at 4 times MIC concentration after 20 mins; type: functional; design: scale not given: the % may be the effect or the level left; outline: as §1
[9] = tested on: Escherichia coli; experiment: Induction of morphological changes in Escherichia coli ML35p assessed as thin filamentous phenotype at MIC concentration after 18 hrs using propidium iodide/Syto9 staining by microscopic analysis; type: functional, organism-based
Outline: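 Incubated overnight (18 h) with peptide at its MIC, 37 °C, 200 rpm. Stained 15 min with PI (2.7 μM) and Syto 9 (6 μM), smeared, heat-fixed and imaged under Syto and PI filters. Untreated cells as control.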

[10] = tested on: Escherichia coli; experiment: Drug uptake in Escherichia coli ML35p outer membrane assessed as time required to permeabilize to outer membrane at 10 uM; type: ADME, organism-based; conditions: in vivo; outline: as §3
[11] = tested on: Escherichia coli; experiment: Drug uptake in Escherichia coli ML35p inner membrane assessed as lag time at 10 uM; type: ADME, organism-based; conditions: in vivo; outline: as §2
[12] = tested on: Escherichia coli; experiment: Drug uptake in Escherichia coli ML35p inner membrane assessed as time required to permeabilize to inner membrane at 10 uM; type: ADME, organism-based; conditions: in vivo; outline: as §2
[13] = tested on: Staphylococcus aureus; experiment: Ratio of MBC to MIC for vancomycin/methicillin-resistant Staphylococcus aureus ATCC 700699; type: functional
Outline: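 For MBC, 100 μL from each clear well was plated on MH agar in triplicate and incubated for 18 h. MBC = lowest concentration preventing growth of 99.9% of bacteria. The ratio is MBC divided by MIC. Two independent experiments.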

CC(=O)NCC(=O)N[C@@H](CCCCN)C(=O)N/C(=C/c1ccccc1)C(=O)N[C@@H](Cc1c[nH]cn1)C(=O)N[C@@H](CCCCN)C(=O)N/C(=C\c1ccccc1)C(=O)N[C@@H](Cc1c[nH]c2ccccc12)C(=O)N[C@@H](C)C(=O)NCCCC[C@H](NC(=O)[C@H](C)NC(=O)[C@H](Cc1c[nH]c2ccccc12)NC(=O)/C(=C\c1ccccc1)NC(=O)[C@H](CCCCN)NC(=O)[C@H](Cc1c[nH]cn1)NC(=O)/C(=C\c1ccccc1)NC(=O)[C@H](CCCCN)NC(=O)CNC(C)=O)C(N)=O [listing 1 of 2 here]
Activity [1]: 50%
MBC [2]: 15 µM (≈ 33.4 µg/mL)
MIC [2]: 10 µM (≈ 22.3 µg/mL)
MIC [3]: > 100 µM
Ratio [4]: 1.5
Activity [5]: 95%

CC(=O)NCC(=O)N[C@@H](CCCNC(=N)N)C(=O)N[C@@H](CCCCN)C(=O)N/C(=C/c1ccccc1)C(=O)N[C@@H](Cc1c[nH]cn1)C(=O)N[C@@H](CCCCN)C(=O)N/C(=C\c1ccccc1)C(=O)N[C@@H](Cc1c[nH]c2ccccc12)C(=O)N[C@@H](C)C(=O)NCCCC[C@H](NC(=O)[C@H](C)NC(=O)[C@H](Cc1c[nH]c2ccccc12)NC(=O)/C(=C\c1ccccc1)NC(=O)[C@H](CCCCN)NC(=O)[C@H](Cc1c[nH]cn1)NC(=O)/C(=C\c1ccccc1)NC(=O)[C@H](CCCCN)NC(=O)[C@H](CCCNC(=N)N)NC(=O)CNC(C)=O)C(N)=O [listing 1 of 2 here]
Drug uptake [6]: Not Active
Drug uptake [7]: Active

CC(=O)NCC(=O)N[C@@H](CCCNC(=N)N)C(=O)N[C@@H](CCCCN)C(=O)N/C(=C/c1ccccc1)C(=O)N[C@@H](Cc1c[nH]cn1)C(=O)N[C@@H](CCCCN)C(=O)N/C(=C\c1ccccc1)C(=O)N[C@@H](Cc1c[nH]c2ccccc12)C(=O)N[C@@H](C)C(=O)NCCCC[C@H](NC(=O)[C@H](C)NC(=O)[C@H](Cc1c[nH]c2ccccc12)NC(=O)/C(=C\c1ccccc1)NC(=O)[C@H](CCCCN)NC(=O)[C@H](Cc1c[nH]cn1)NC(=O)/C(=C\c1ccccc1)NC(=O)[C@H](CCCCN)NC(=O)[C@H](CCCNC(=N)N)NC(=O)CNC(C)=O)C(N)=O [listing 2 of 2 here]
Activity [1]: 50%
MBC [2]: 10 µM (≈ 25.4 µg/mL)
MIC [2]: 5 µM (≈ 12.7 µg/mL)
Activity [8]: 95%
MIC [3]: > 100 µM
Ratio [4]: 2

CC(=O)NCC(=O)N/C(=C/c1ccccc1)C(=O)N[C@@H](CCCNC(=N)N)C(=O)N[C@H](CCCCN)C(=O)N/C(=C/c1ccccc1)C(=O)N[C@@H](Cc1c[nH]cn1)C(=O)N[C@H](CCCCN)C(=O)N/C(=C\c1ccccc1)C(=O)N[C@@H](Cc1c[nH]c2ccccc12)C(=O)N[C@@H](C)C(=O)NCCCC[C@@H](NC(=O)[C@H](C)NC(=O)[C@H](Cc1c[nH]c2ccccc12)NC(=O)/C(=C\c1ccccc1)NC(=O)[C@@H](CCCCN)NC(=O)[C@H](Cc1c[nH]cn1)NC(=O)/C(=C\c1ccccc1)NC(=O)[C@@H](CCCCN)NC(=O)[C@@H](CCCNC(=N)N)NC(=O)/C(=C\c1ccccc1)NC(=O)CNC(C)=O)C(N)=O
Activity [9]: Active

CC(=O)NCC(=O)N/C(=C/c1ccccc1)C(=O)N[C@@H](CCCNC(=N)N)C(=O)N[C@@H](CCCCN)C(=O)N/C(=C/c1ccccc1)C(=O)N[C@@H](Cc1c[nH]cn1)C(=O)N[C@@H](CCCCN)C(=O)N/C(=C\c1ccccc1)C(=O)N[C@@H](Cc1c[nH]c2ccccc12)C(=O)N[C@@H](C)C(=O)NCCCC[C@H](NC(=O)[C@H](C)NC(=O)[C@H](Cc1c[nH]c2ccccc12)NC(=O)/C(=C\c1ccccc1)NC(=O)[C@H](CCCCN)NC(=O)[C@H](Cc1c[nH]cn1)NC(=O)/C(=C\c1ccccc1)NC(=O)[C@H](CCCCN)NC(=O)[C@H](CCCNC(=N)N)NC(=O)/C(=C\c1ccccc1)NC(=O)CNC(C)=O)C(N)=O [listing 1 of 2 here]
Drug uptake [6]: Active
Time [10]: 150 s
Drug uptake [7]: Active
Time [11]: 2.5 min
Time [12]: 230 s

CC(=O)NCC(=O)N[C@@H](Cc1c[nH]cn1)C(=O)N[C@H](CCCCN)C(=O)N/C(=C\c1ccccc1)C(=O)N[C@@H](Cc1c[nH]c2ccccc12)C(=O)N[C@@H](C)C(=O)NCCCC[C@@H](NC(=O)[C@H](C)NC(=O)[C@H](Cc1c[nH]c2ccccc12)NC(=O)/C(=C\c1ccccc1)NC(=O)[C@@H](CCCCN)NC(=O)[C@H](Cc1c[nH]cn1)NC(=O)CNC(C)=O)C(N)=O
MIC [2]: > 100 µM
MIC [3]: > 100 µM

CC(=O)NCC(=O)N[C@H](CCCCN)C(=O)N/C(=C\c1ccccc1)C(=O)N[C@@H](Cc1c[nH]c2ccccc12)C(=O)N[C@@H](C)C(=O)NCCCC[C@@H](NC(=O)[C@H](C)NC(=O)[C@H](Cc1c[nH]c2ccccc12)NC(=O)/C(=C\c1ccccc1)NC(=O)[C@@H](CCCCN)NC(=O)CNC(C)=O)C(N)=O [PEPTIDE A]
MIC [2]: > 100 µM
MIC [3]: > 100 µM

CC(=O)NCC(=O)N[C@@H](CCCNC(=N)N)C(=O)N[C@H](CCCCN)C(=O)N/C(=C/c1ccccc1)C(=O)N[C@@H](Cc1c[nH]cn1)C(=O)N[C@H](CCCCN)C(=O)N/C(=C\c1ccccc1)C(=O)N[C@@H](Cc1c[nH]c2ccccc12)C(=O)N[C@@H](C)C(=O)NCCCC[C@@H](NC(=O)[C@H](C)NC(=O)[C@H](Cc1c[nH]c2ccccc12)NC(=O)/C(=C\c1ccccc1)NC(=O)[C@@H](CCCCN)NC(=O)[C@H](Cc1c[nH]cn1)NC(=O)/C(=C\c1ccccc1)NC(=O)[C@@H](CCCCN)NC(=O)[C@@H](CCCNC(=N)N)NC(=O)CNC(C)=O)C(N)=O
Activity [9]: Active

CC(=O)NCC(=O)N[C@@H](CCCCN)C(=O)N/C(=C/c1ccccc1)C(=O)N[C@@H](Cc1c[nH]cn1)C(=O)N[C@@H](CCCCN)C(=O)N/C(=C\c1ccccc1)C(=O)N[C@@H](Cc1c[nH]c2ccccc12)C(=O)N[C@@H](C)C(=O)NCCCC[C@H](NC(=O)[C@H](C)NC(=O)[C@H](Cc1c[nH]c2ccccc12)NC(=O)/C(=C\c1ccccc1)NC(=O)[C@H](CCCCN)NC(=O)[C@H](Cc1c[nH]cn1)NC(=O)/C(=C\c1ccccc1)NC(=O)[C@H](CCCCN)NC(=O)CNC(C)=O)C(N)=O [listing 2 of 2 here]
Drug uptake [6]: Not Active
Drug uptake [7]: Active

CC(=O)NCC(=O)N/C(=C/c1ccccc1)C(=O)N[C@@H](CCCNC(=N)N)C(=O)N[C@@H](CCCCN)C(=O)N/C(=C/c1ccccc1)C(=O)N[C@@H](Cc1c[nH]cn1)C(=O)N[C@@H](CCCCN)C(=O)N/C(=C\c1ccccc1)C(=O)N[C@@H](Cc1c[nH]c2ccccc12)C(=O)N[C@@H](C)C(=O)NCCCC[C@H](NC(=O)[C@H](C)NC(=O)[C@H](Cc1c[nH]c2ccccc12)NC(=O)/C(=C\c1ccccc1)NC(=O)[C@H](CCCCN)NC(=O)[C@H](Cc1c[nH]cn1)NC(=O)/C(=C\c1ccccc1)NC(=O)[C@H](CCCCN)NC(=O)[C@H](CCCNC(=N)N)NC(=O)/C(=C\c1ccccc1)NC(=O)CNC(C)=O)C(N)=O [listing 2 of 2 here]
Ratio [13]: 1.5
Activity [1]: 96%
MBC [2]: 5 µM (≈ 14.1 µg/mL)
MIC [2]: 2.5 µM (≈ 7.07 µg/mL)
MBC [3]: 7.5 µM (≈ 21.2 µg/mL)
MIC [3]: 5 µM (≈ 14.1 µg/mL)
Ratio [4]: 2

CC(=O)NCC(=O)N[C@H](CCCCN)C(=O)N/C(=C/c1ccccc1)C(=O)N[C@@H](Cc1c[nH]cn1)C(=O)N[C@H](CCCCN)C(=O)N/C(=C\c1ccccc1)C(=O)N[C@@H](Cc1c[nH]c2ccccc12)C(=O)N[C@@H](C)C(=O)NCCCC[C@@H](NC(=O)[C@H](C)NC(=O)[C@H](Cc1c[nH]c2ccccc12)NC(=O)/C(=C\c1ccccc1)NC(=O)[C@@H](CCCCN)NC(=O)[C@H](Cc1c[nH]cn1)NC(=O)/C(=C\c1ccccc1)NC(=O)[C@@H](CCCCN)NC(=O)CNC(C)=O)C(N)=O
Activity [9]: Active

Reference: ChEMBL document CHEMBL1250477, “Reverse engineering truncations of an antimicrobial peptide dimer to identify the origins of potency and broad spectrum of action” (J Med Chem, 2010)
